Source: ChEMBL document CHEMBL1129031, “Cyclic nitrone free radical traps: isolation, identification, and synthesis of 3,3-dimethyl-3,4-dihydroisoquinolin-4-ol N-oxide, a metabolite with reduced side effects” (J Med Chem, 1996)
pIC50: −log10 of the molar value.

Key:
[1] = Compound was tested for brain permeability at 200 mg/kg i.p. after 30 min; assay type: ADME, organism-based; parameters: dose 200 mg/kg, route intraperitoneal; details: in vivo, ip, 0.5 h
Outline: (§1)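 Rats given a single ip dose of 200 mg/kg and killed at 30 or 60 min after dosing. Brains were removed, homogenized and extracted with CHCl₃/MeOH. Brain level is reported as µg/g wet weight.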

[2] = Compound was tested for brain permeability at 200 mg/kg i.p. after 60 min; assay type: ADME, organism-based; parameters: dose 200 mg/kg, route intraperitoneal; details: in vivo, ip, 1 h; outline: as §1
[3] = Lipophilicity expressed as log K'w.; assay type: physicochemical; details: reversed-phase HPLC
[4] = In vitro antioxidant activity was measured as IC50, inhibition concentration against neuronal peroxidation.; assay type: functional, Rattus norvegicus
Outline: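 Rat cerebellar granule cells (from 8-day pups, 8-10 days in vitro) in glucose-free Na⁺-free Locke's, pH 7.3. Nitrone was preincubated 30 min, then FeCl₂ added at 100 µM final for 45 min. TBARS measured in the medium, with no-iron background subtracted. IC50 is the concentration inhibiting 50% of iron-induced oxidation.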

Mus musculus [5] = test: (§2) The compound was tested for acute toxicity and activity is expressed as deaths/5 mice after iv (200 mg/kg) administration.; assay type: functional
Outline: (§3)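 Acute toxicity screen in mice given the compound intravenously at 200 mg/kg body weight, five mice per group. Read-out is the survival rate, reported as the number of deaths among the five animals.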

Mus musculus [6] = test: (§4) The compound was tested for acute toxicity and activity is expressed as deaths/5 mice after iv (400 mg/kg) administration.; assay type: functional
Outline: (§5)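 Acute toxicity screen in mice given the compound intravenously at 400 mg/kg body weight, five mice per group. Read-out is the survival rate, reported as the number of deaths among the five animals.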

[7] = In vitro antioxidant activity was measured as IC50, Inhibition concentration against Liposomal peroxidation.; assay type: functional, Glycine max
Outline: (§6)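 Liposomes were made from soybean phosphatidylcholine. Oxidation was initiated and quantitated by the previously described method. Activity is expressed as IC50, the concentration inhibiting lipid peroxidation by 50%.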

Rattus norvegicus [8] = test: Compound was tested for rat brain permeability at 200 mg/kg i.p. after 30 min; assay type: ADME, organism-based; parameters: dose 200 mg/kg, route intraperitoneal; details: in vivo, ip, 0.5 h; outline: as §1
Rattus norvegicus [9] = test: Compound was tested for rat brain permeability at 200 mg/kg i.p. after 60 min; assay type: ADME, organism-based; parameters: dose 200 mg/kg, route intraperitoneal; details: in vivo, ip, 1 h; outline: as §1
[10] = Maintenance of cell viability by the compound was tested in vitro against cerebellar granule cell cultures from 8-day-old-rats; assay type: functional; details: Rattus norvegicus
Outline: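 Cerebellar granule cultures from 8-day-old rats were used at 8-10 days in vitro. Cells got nitrone for 30 min, then 100 µM FeCl₂ for 45 min in Na⁺-free Locke's. MEM plus MTT was added for 4 h and the cells lysed in acidic 2-propanol. Read at A570-630, with cell death given relative to no-iron cells. Two separate experiments about 6 months apart.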

[11] = In vitro antioxidant activity was measured as IC50, Inhibitory concentration against Liposomal peroxidation.; assay type: functional, Glycine max; outline: as §6
Mus musculus [12] = test: as §2; assay type: organism-based; details: in vivo; outline: as §3
Mus musculus [13] = test: as §4; assay type: organism-based; details: in vivo; outline: as §5

Row | Compound | Brain level [1] | Brain level [2] | Log k'w [3] | pIC50 [4] | Toxicity (Mus musculus [5]) | Toxicity (Mus musculus [6]) | pIC50 [7] | Brain level (Rattus norvegicus [8]) | Brain level (Rattus norvegicus [9]) | pIC50 [10] | pIC50 [11] | Toxicity (Mus musculus [12]) | Toxicity (Mus musculus [13])
1 | CC1(C)Cc2ccccc2C=[N+]1[O-] | 109 µg/g | 77 µg/g | 1.9 | 3.51 | 0 | 5 | 2.78 | – | – | – | – | – | –
2 | CC(C)(C)/[N+]([O-])=C/c1ccccc1 | – | – | – | 2.59 | 1 | 4 | – | 51 µg/g | 38 µg/g | 2.59 | 1.84 | – | –
3 | CC(=O)OC1c2ccccc2C=[N+]([O-])C1(C)C (centres undefined) | – | – | 1.95 | 3.08 | – | – | 2.68 | – | – | 3.18 | – | 0 | 0
4 | [O-][N+]1=Cc2ccccc2C(O)C12CCCCC2 (centres undefined) | – | – | 2.1 | 3.28 | – | – | 3.27 | – | – | 3.23 | – | 0 | 0
5 | [O-][N+]1=Cc2ccccc2C(O)C12CCCC2 (centres undefined) | – | – | 1.67 | 3.11 | – | – | 2.98 | – | – | 3.09 | – | 0 | 0
6 | CC1(C)C(=O)c2ccccc2C=[N+]1[O-] | – | – | 1.65 | 3.08 | – | – | 3.03 | 103 µg/g | 67 µg/g | 3.05 | – | 0 | 1
7 | CC1(C)C(O)c2ccccc2C=[N+]1[O-] (centres undefined) | 142 µg/g | 127 µg/g | 0.91 | 2.72 | 0 | 0 | 2.26 | – | – | 2.82 | – | – | –
8 | O=C1c2ccccc2C=[N+]([O-])C12CCCC2 | – | – | 2.05 | 3.99 | – | – | 3.80 | – | – | – | – | 0 | 4
9 | O=C1c2ccccc2C=[N+]([O-])C12CCCCC2 | – | – | 2.6 | 4.43 | – | – | 4.57 | – | – | 4.41 | – | 0 | 5
